# Published values collected from several papers.
# Each line is one published result; the experiments were not run side by side.
# BRAF: Serine/threonine-protein kinase B-raf (BRAF, Homo sapiens, UniProt P15056)
# BRAF V600E: Serine/threonine-protein kinase B-raf (BRAF, Homo sapiens, UniProt P15056, V600E)
Compound,target,observed,mode,method,tested at,endpoint,result
O=C1NC(=O)c2cc(Nc3ccc(F)cc3)c(Nc3ccc(F)cc3)cc21,BRAF,cell-free assay,,,0.5 µM,remaining signal,94.2%
Cc1sc(C(=O)NC2COC2)cc1-n1cc(NC(=O)Nc2c(F)cccc2Cl)cn1,BRAF,enzyme activity,inhibitor,,10 µM,remaining activity,105%
CN(c1nccc(-c2cnn3ncccc23)n1)C1CC1,BRAF,binding,,,1 µM,remaining binding,100%
CCCCN(CCCC)C(=O)CN1C[C@H](c2cc(OC)c3c(c2)OCO3)[C@@H](C(=O)O)[C@@H]1CC(C)(C)CCC,BRAF V600E,cell-free assay,,competition with immobilised ligand,1 µM,remaining binding,89.1%
Cc1cc(NC(=O)c2cccc3cc(-c4cccc5[nH]nc(N)c45)ccc23)ccc1F,BRAF,enzyme activity,inhibitor,,0.1 µM,activity vs control,99%
O=C(Nc1cnn(-c2csc(C(=O)NC3COC3)c2)c1)Nc1c(F)cccc1Cl,BRAF,enzyme activity,inhibitor,,5 µM,remaining activity,99.9%
COc1ccc2cc(OCC3(C(=O)O)CN(C(=O)c4ccc(F)cc4)C3)ccc2c1,BRAF,cell-free assay,,competition with immobilised ligand,1 µM,remaining binding,93%
Cc1ccc(C(=O)Nc2ccc(CN3CCN(C)CC3)c(C(F)(F)F)c2)cc1C#Cc1cnc2cccnn12,BRAF V600E,cell-free assay,,,23.5 nM,remaining signal,4.5%
Cc1nc(N2CC[C@@H](O)C2)ncc1-c1cc(C(F)(F)F)cc2[nH]ncc12,BRAF,cell-free assay,,competition with immobilised ligand,1 µM,remaining binding,73%
CC(C)(C)c1nc(-c2cccc(NS(=O)(=O)c3c(F)cccc3F)c2F)c(-c2ccnc(N)n2)s1,BRAF,enzyme activity,inhibitor,radiometric,1 µM,activity vs control,5%
Cc1c(NC(=O)c2cc(C(N)=O)nc3cc(F)ccc23)c(C(F)(F)F)nn1Cc1ccc(C#N)cc1,BRAF,cell-free assay,,competition with immobilised ligand,1 µM,remaining binding,91%
CC(C)(C)c1nc(-c2cccc(NS(=O)(=O)c3c(F)cccc3F)c2F)c(-c2ccnc(N)n2)s1,BRAF V600E,enzyme activity,inhibitor,ATP luminescence,1 µM,inhibition,81%
c1nc2c(Nc3ccc4c(c3)OCCO4)nc(Nc3ccc4c(c3)OCCO4)nc2[nH]1,BRAF,enzyme activity,inhibitor,,10 µM,activity vs control,92%
N[C@@H]1CCN(c2nccc(-c3cnn4ncccc34)n2)C1,BRAF V600E,binding,,,1 µM,remaining binding,97%
CC(C)(C)c1nc2c(s1)c1nc(N)ncc1c1ccc(NS(=O)(=O)c3c(F)cccc3F)c(F)c12,BRAF V600E,enzyme activity,inhibitor,radiometric,1 µM,remaining activity,27%
COc1ccc(-c2csc(NN=C(CS(=O)(=O)c3ccccc3)c3ccc(F)cc3)n2)cc1,BRAF V600E,enzyme activity,inhibitor,ATP luminescence,10 µM,inhibition,89%
C[C@@H]1CCN(C(=O)CC#N)C[C@@H]1N(C)c1ncnc2[nH]ccc12,BRAF,cell-free assay,,,0.5 µM,remaining signal,93.7%
Nc1ncnc2occ(-c3ccc(NC(=O)Nc4cc(C(F)(F)F)ccc4F)cc3)c12,BRAF,cell-free assay,,,20 µM,remaining signal,0.8%
CNC(=O)Nc1ccc2c(c1)[C@@]1(CC2)OC(=O)N(CC(=O)N(Cc2ccc(F)cc2)[C@@H](C)C(F)(F)F)C1=O,BRAF V600E,cell-free assay,,competition with immobilised ligand,1 µM,remaining binding,96%
Cc1ccc(C(CS(=O)(=O)c2ccccc2)=NNC2=NC(=O)C(=NNc3ccccc3)S2)cc1,BRAF V600E,enzyme activity,inhibitor,ATP luminescence,1 µM,inhibition,67%
CNC(=O)c1ccc(Nc2ncc(C(F)(F)F)c(NCc3nccnc3N(C)S(C)(=O)=O)n2)cc1,BRAF V600E,cell-free assay,,competition with immobilised ligand,0.1 µM,remaining binding,100%
Cc1ccc(C(CS(=O)(=O)c2ccccc2)=NNC2=NC(=O)C(=NNc3ccc(Cl)cc3)S2)cc1,BRAF V600E,enzyme activity,inhibitor,ATP luminescence,1 µM,inhibition,61%
COc1ccc2c(c1)O[C@H](c1ccc(OC)c(OC)c1)C[C@@H]2NC(=O)C1(c2ccc3c(c2)OC(F)(F)O3)CC1,BRAF V600E,cell-free assay,,competition with immobilised ligand,1 µM,remaining binding,93%
CN(C)C1CCN(CC#Cc2nn(C3CCCC3)c3nc(NCc4ccccc4)ncc23)C1 (stereo not drawn),BRAF,enzyme activity,inhibitor,FRET,0.1 µM,inhibition,-3%
CC1CCCN1c1nccc(-c2cnn3ncccc23)n1 (stereo not drawn),BRAF,binding,,,1 µM,remaining binding,100%
NC(=S)NN=C(CS(=O)(=O)c1ccccc1)c1ccc(F)cc1,BRAF V600E,enzyme activity,inhibitor,ATP luminescence,0.1 µM,inhibition,51%
O=C(Nc1cnc(Oc2ccc(F)cc2)nc1)N1CCc2ncccc2[C@@H]1c1ccc(F)cc1,BRAF V600E,cell-free assay,,competition with immobilised ligand,1 µM,remaining binding,83%
Cc1ccc(C(CS(=O)(=O)c2ccccc2)=NNc2nc(-c3ccc(OCCCCOc4ccc(-c5csc(NN=C(CS(=O)(=O)c6ccccc6)c6ccc(C)cc6)n5)cc4)cc3)cs2)cc1,BRAF V600E,enzyme activity,inhibitor,ATP luminescence,1 µM,inhibition,84%
COc1cc(Nc2c(C#N)cnc3cc(OCCCN4CCN(C)CC4)c(OC)cc23)c(Cl)cc1Cl,BRAF,cell-free assay,,,0.5 µM,remaining signal,91.7%
Cc1ccc(C(=O)NCc2ccsc2)cc1C#Cc1cn(C(C)C)c2ncnc(N)c12,BRAF,enzyme activity,inhibitor,,1 µM,activity vs control,47%
